The source of these data is paper PMC2606940 (The Journal of General Physiology, 2009).

Changes are numbered by the printed parent chain. Where two headings read alike, the source gives them in different places.

Holding throughout (type): cell-based
What all share (conditions): read-out: Apparent affinity (K1/2)

The target of one assay is T1, CLC-0 E166V mutant (Torpedo marmorata, UniProt P21564, C212S/E166V).
T1 sequence (P21564 1-805 E166V/C212S): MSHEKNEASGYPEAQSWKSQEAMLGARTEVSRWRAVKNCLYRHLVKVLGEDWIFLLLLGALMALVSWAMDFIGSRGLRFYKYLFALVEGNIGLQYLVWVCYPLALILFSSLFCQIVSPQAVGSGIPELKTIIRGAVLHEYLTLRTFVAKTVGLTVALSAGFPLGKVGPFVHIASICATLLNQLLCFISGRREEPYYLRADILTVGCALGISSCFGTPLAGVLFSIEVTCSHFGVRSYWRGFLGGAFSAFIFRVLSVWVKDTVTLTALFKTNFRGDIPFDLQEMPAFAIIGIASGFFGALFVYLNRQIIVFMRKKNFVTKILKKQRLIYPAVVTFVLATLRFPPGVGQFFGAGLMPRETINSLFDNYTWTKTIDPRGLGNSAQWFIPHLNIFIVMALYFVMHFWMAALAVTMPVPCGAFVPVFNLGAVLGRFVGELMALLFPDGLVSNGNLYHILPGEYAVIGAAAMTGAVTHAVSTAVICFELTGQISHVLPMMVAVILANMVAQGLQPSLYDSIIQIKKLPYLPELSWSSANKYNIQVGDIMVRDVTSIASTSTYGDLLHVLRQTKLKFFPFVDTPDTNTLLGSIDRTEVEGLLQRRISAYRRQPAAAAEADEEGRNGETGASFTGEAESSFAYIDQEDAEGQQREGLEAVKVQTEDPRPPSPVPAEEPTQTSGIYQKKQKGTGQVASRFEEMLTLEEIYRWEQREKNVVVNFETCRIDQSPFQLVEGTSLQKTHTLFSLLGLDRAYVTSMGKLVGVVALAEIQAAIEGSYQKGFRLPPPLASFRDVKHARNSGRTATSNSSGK
Put shortly: (§1)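 CLC-0 mutants in the C212S background were transfected into HEK293 cells with lipofectamine and recorded 1–3 d later as excised inside-out patches. Both sides held 130 mM NaCl, 5 mM MgCl2, 10 mM HEPES and 1 mM EGTA, pH 7.4. CPA was perfused continuously onto the cytoplasmic face. Steady-state current over the last 10 ms was normalized to bracketing blocker-free controls and fitted to a Langmuir function for K1/2. Values are mean ± SEM of ~4–6 patches.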

In a further assay the target is T2, CLC-0 E166Y mutant (Torpedo marmorata, UniProt P21564, C212S/E166Y).
T2 sequence (P21564 1-805 E166Y/C212S): T1 sequence (P21564 1-805 E166V/C212S) with V166Y
Put shortly: as §1

A further assay has as its target T3, CLC-0 E166W mutant (Torpedo marmorata, UniProt P21564, C212S/E166W).
T3 sequence (P21564 1-805 E166W/C212S): T1 sequence (P21564 1-805 E166V/C212S) with V166W
A digest of the protocol:
as §1

Consider `CCCCCCCC(=O)O` [octanoate], for which the IC50 on CLC-0 E166V mutant (−40 mV) came to 231 ± 14 µM; at CLC-0 E166V mutant (−60 mV), 126 ± 6.5 µM; on CLC-0 E166V mutant (−80 mV), 67.2 ± 3.7 µM; at CLC-0 E166V mutant (−100 mV) it was 35.3 ± 2.8 µM; on CLC-0 E166V mutant (−120 mV), 18.4 ± 1.5 µM; on CLC-0 E166V mutant (−140 mV), 10.2 ± 0.8 µM. For the same compound, the IC50 at CLC-0 E166V mutant (−160 mV) is 6 ± 0.4 µM; on CLC-0 E166Y mutant (−80 mV), 16700 ± 650 µM; on CLC-0 E166Y mutant (−100 mV) it was 11200 ± 540 µM; at CLC-0 E166Y mutant (−120 mV) it was 7430 ± 410 µM; at CLC-0 E166Y mutant (−140 mV) it was 4990 ± 310 µM; at CLC-0 E166Y mutant (−160 mV), 3360 ± 180 µM. Besides, the IC50 at CLC-0 E166W mutant (−80 mV) came out at 19200 ± 3300 µM; on CLC-0 E166W mutant (−100 mV) it was 13000 ± 2000 µM; at CLC-0 E166W mutant (−120 mV), 8600 ± 1300 µM; at CLC-0 E166W mutant (−140 mV), 5530 ± 870 µM; on CLC-0 E166W mutant (−160 mV) it was 3500 ± 590 µM.

As to `O=C(O)COc1ccc(Cl)cc1` [CPA, p-chlorophenoxy acetate], the IC50 on CLC-0 E166V mutant (−40 mV) was 676 ± 78 µM; at CLC-0 E166V mutant (−60 mV) it was 373 ± 37 µM; on CLC-0 E166V mutant (−80 mV), 198 ± 15 µM; on CLC-0 E166V mutant (−100 mV) it was 113 ± 10 µM; on CLC-0 E166V mutant (−120 mV) it was 65 ± 7 µM; on CLC-0 E166V mutant (−140 mV), 40 ± 4 µM. The IC50 is 26 ± 3 µM on CLC-0 E166V mutant (−160 mV); 6180 ± 670 µM at CLC-0 E166Y mutant (−40 mV); 2790 ± 150 µM on CLC-0 E166Y mutant (−60 mV); 1370 ± 50 µM at CLC-0 E166Y mutant (−80 mV); 700 ± 10 µM at CLC-0 E166Y mutant (−100 mV); 380 ± 10 µM on CLC-0 E166Y mutant (−120 mV). Moreover, the IC50 at CLC-0 E166Y mutant (−140 mV) was determined as 220 ± 10 µM; at CLC-0 E166Y mutant (−160 mV) it was 130 ± 10 µM; on CLC-0 E166W mutant (−60 mV) it was 13200 ± 2100 µM; on CLC-0 E166W mutant (−80 mV) it was 6660 ± 980 µM; on CLC-0 E166W mutant (−100 mV), 3490 ± 410 µM; at CLC-0 E166W mutant (−120 mV), 1860 ± 220 µM. The IC50 at CLC-0 E166W mutant (−140 mV) amounted to 970 ± 130 µM; on CLC-0 E166W mutant (−160 mV), 550 ± 70 µM.
